Values after ≈ are worked out from the molar mass of the structure shown.
Key:
[1] = Solubility in simulated gastric fluid at pH 2.0; type: physicochemical
[2] = Oral bioavailability in rat; type: ADME, organism-based; settings: in vivo
[3] = Apparent permeability across human Caco2 cells; type: ADME, cell-based; settings: Caco-2
[4] = Stability in simulated intestinal fluid at pH 7.5 assessed as half life; type: physicochemical; settings: for half-life: simulated intestinal fluid; for Stability: simulated gi fluid
hERG (KCNH2) = hERG (KCNH2) (Homo sapiens, UniProt Q12809); assay: Inhibition of human ERG
hERG (KCNH2), sequence (Q12809 whole entry): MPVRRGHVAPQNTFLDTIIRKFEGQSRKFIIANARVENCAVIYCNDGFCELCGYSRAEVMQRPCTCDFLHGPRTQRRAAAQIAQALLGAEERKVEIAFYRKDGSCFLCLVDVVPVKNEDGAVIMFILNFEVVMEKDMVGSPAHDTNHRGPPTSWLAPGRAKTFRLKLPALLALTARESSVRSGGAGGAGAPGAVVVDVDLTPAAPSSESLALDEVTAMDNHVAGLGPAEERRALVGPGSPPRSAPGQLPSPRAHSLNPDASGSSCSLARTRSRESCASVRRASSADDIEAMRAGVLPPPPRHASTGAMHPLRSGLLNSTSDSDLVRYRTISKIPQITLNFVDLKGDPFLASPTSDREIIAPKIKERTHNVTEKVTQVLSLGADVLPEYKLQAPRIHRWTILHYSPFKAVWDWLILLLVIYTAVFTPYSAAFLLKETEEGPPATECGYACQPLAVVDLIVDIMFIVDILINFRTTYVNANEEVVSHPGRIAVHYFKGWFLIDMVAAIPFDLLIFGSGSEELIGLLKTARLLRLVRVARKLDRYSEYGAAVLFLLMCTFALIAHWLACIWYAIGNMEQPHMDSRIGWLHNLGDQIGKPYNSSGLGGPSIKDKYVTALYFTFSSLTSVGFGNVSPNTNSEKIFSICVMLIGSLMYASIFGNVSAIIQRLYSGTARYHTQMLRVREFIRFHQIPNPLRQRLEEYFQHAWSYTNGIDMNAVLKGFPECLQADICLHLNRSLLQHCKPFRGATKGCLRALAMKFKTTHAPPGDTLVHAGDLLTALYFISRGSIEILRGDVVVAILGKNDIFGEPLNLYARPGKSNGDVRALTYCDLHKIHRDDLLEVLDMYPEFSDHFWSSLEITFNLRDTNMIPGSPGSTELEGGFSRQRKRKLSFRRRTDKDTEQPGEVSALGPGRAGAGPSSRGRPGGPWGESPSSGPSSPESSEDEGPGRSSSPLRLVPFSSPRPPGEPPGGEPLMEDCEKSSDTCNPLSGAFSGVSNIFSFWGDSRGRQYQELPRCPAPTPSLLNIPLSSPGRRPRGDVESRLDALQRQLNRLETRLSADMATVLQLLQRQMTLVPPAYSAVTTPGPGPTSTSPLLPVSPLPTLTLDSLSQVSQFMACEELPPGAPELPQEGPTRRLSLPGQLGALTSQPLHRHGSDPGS

Integrin alpha-4/beta-1 [5] = molecular target: T1, Integrin alpha-4/beta-1 (Homo sapiens, UniProt P05556+P13612); assay: Inhibition of human VCAM1 binding to integrin alpha4beta1 receptor in human Ramos cells labeled with Calcein AM relative to RO0270608; type: cell-based
T1 sequence (P05556 whole entry, one chain of several): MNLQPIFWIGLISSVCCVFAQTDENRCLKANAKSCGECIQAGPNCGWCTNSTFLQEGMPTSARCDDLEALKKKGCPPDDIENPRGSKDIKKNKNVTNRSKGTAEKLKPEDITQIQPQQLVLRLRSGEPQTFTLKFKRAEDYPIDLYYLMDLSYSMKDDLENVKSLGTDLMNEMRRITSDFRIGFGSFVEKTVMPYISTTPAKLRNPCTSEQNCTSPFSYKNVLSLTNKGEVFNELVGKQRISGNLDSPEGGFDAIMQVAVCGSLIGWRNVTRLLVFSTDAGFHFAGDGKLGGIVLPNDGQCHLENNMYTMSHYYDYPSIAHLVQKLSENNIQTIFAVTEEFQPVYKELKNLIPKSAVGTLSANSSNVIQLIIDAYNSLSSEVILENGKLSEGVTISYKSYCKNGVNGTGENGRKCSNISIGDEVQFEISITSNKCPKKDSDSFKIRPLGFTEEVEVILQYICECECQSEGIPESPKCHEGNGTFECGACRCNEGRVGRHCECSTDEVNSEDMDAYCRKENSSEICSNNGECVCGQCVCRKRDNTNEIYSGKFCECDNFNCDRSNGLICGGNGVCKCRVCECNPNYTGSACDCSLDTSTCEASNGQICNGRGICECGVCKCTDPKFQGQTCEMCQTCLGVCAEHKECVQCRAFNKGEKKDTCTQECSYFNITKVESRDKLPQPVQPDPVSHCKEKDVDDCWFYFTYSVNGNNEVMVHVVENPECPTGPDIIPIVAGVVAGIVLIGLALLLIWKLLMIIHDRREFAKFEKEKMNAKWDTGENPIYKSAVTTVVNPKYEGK
In short: (§1)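 Serially diluted compound tested for blocking adhesion of Calcein AM-labelled cells to recombinant human counter-ligand: RAMOS cells on VCAM-1 (α4β1) and RPMI 8866 cells on MAdCAM-1 (α4β7). Cells activated beforehand in Mn2+-containing binding buffer for maximal activation. IC50 taken from fluorescence; RO0270608 run on every plate, and relative potency expressed as fold versus this control because cell activity drifted with passage.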

[6] = molecular target: Integrin alpha-4/beta-7 (Homo sapiens) (UniProt P13612+P26010); assay: Inhibition of human MAdCAM1 binding to integrin alpha4beta7 receptor in human RPMI 8866 cells labeled with Calcein AM relative to RO0270608; type: cell-based; in short: as §1
Integrin alpha-4/beta-7 = molecular target: T2, Integrin alpha-4/beta-7 (Homo sapiens, UniProt P13612+P26010); assay: Inhibition of human MAdCAM1 binding to integrin alpha4beta7 receptor in human RPMI 8866 cells labeled with Calcein AM; type: cell-based; in short: as §1
T2 sequence (P13612 whole entry): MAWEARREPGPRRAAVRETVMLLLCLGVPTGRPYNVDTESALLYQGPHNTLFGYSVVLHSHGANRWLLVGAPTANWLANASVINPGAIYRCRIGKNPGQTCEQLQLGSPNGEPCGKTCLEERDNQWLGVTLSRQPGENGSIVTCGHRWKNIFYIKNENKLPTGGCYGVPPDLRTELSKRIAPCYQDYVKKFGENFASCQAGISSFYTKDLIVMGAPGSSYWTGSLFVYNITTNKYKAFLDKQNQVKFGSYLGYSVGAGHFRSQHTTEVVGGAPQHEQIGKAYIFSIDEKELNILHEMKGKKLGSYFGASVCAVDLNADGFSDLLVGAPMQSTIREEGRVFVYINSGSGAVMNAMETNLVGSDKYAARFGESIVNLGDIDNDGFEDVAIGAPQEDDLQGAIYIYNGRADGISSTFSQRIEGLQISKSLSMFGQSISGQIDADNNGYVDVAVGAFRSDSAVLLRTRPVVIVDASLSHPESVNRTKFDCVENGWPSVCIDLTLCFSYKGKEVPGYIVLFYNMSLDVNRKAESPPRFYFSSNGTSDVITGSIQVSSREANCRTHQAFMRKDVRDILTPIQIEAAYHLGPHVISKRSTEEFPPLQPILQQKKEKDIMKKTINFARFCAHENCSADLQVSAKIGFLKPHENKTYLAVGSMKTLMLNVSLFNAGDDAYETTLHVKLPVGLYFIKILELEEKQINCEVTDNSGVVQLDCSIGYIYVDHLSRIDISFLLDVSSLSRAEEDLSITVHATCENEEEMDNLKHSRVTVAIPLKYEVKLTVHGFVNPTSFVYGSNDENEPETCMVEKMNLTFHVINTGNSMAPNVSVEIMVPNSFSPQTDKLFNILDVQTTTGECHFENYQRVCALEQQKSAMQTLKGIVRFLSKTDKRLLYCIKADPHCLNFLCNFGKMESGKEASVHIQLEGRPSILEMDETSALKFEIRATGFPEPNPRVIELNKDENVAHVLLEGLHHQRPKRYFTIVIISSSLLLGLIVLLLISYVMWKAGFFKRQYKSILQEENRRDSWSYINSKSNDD
T2 sequence (P26010 whole entry): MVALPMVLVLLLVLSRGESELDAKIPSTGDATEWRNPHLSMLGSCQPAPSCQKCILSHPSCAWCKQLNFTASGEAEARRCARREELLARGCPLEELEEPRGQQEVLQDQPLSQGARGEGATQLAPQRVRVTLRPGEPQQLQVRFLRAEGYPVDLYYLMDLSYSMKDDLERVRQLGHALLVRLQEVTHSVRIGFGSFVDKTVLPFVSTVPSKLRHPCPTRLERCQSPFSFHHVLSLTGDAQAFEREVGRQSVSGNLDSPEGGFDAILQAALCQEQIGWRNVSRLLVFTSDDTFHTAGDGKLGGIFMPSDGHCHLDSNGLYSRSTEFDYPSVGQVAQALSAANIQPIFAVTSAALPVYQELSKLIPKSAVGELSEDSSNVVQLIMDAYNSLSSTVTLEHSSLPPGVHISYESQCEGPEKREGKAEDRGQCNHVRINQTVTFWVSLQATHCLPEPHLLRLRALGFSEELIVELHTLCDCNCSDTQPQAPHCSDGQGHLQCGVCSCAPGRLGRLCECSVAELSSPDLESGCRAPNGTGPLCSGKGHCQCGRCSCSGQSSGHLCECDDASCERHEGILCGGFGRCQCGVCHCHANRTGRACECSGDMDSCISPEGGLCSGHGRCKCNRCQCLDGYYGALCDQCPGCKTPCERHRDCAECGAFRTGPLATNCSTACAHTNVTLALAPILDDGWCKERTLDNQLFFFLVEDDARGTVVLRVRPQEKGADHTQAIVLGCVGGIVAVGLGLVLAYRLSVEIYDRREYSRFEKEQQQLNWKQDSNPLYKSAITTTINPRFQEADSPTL

Integrin alpha-4/beta-1 [7] = molecular target: T1, Integrin alpha-4/beta-1; assay: Inhibition of human VCAM1 binding to integrin alpha4beta1 receptor in human Ramos cells labeled with Calcein AM; type: cell-based; in short: as §1
[8] = Stability in plasma (unknown origin) assessed as unchanged prodrug level; type: ADME, cell-free
[9] = Solubility in simulated intestinal fluid at pH 7.5; type: physicochemical
[10] = simulated gastric fluid, read-out: solubility
[11] = simulated gi fluid, BLD = below limit of detection

SMILES	Papp [3]	Ratio IC50 (Integrin alpha-4/beta-1 [5])	Ratio IC50 [6]	IC50 (Integrin alpha-4/beta-7)	IC50 (Integrin alpha-4/beta-1 [7])	also measured
CCN(CC)CCOC(=O)[C@H](Cc1ccc(-c2c(C(F)(F)F)cc(C)n(C)c2=O)cc1)NC(=O)c1c(Cl)cccc1Cl	9.6 ×10⁻⁶ cm/s					solubility [1, 10]: > 5000 µg/mL; bioavailability [2]: 12%; half-life [4]: 0.5 h; IC20 (hERG (KCNH2)): 11700 nM
Cc1ccn(C)c(=O)c1-c1ccc(C[C@H](NC(=O)c2c(Cl)cccc2Cl)C(=O)O)cc1		0.37	1.6	179 nM	90 nM	
COCCOC(=O)[C@H](Cc1ccc(-c2c(C(F)(F)F)cc(C)n(C)c2=O)cc1)NC(=O)c1c(Cl)cccc1Cl	49.9 ×10⁻⁶ cm/s					solubility [1, 11]: BLD; Stability [4]: Stable
CCCOC(=O)[C@H](Cc1ccc(-c2c(C(F)(F)F)cc(C)n(C)c2=O)cc1)NC(=O)c1c(Cl)cccc1Cl	52.6 ×10⁻⁶ cm/s					solubility [1, 11]: BLD; Stability [4]: Stable
COCCC1(C(=O)N[C@@H](Cc2ccc(-c3c(C(F)(F)F)cc(C)n(C)c3=O)cc2)C(=O)O)CCCC1		0.75	0.54	671 nM	140 nM	
Cc1cc(C(F)(F)F)c(-c2ccc(C[C@H](NC(=O)c3c(Cl)cccc3Cl)C(=O)OCC3CCOC3)cc2)c(=O)n1C (stereo partly specified)	76.4 ×10⁻⁶ cm/s					solubility [1, 10]: 0.03 µg/mL (≈ 0.0491 µM); solubility [9]: 0.03 µg/mL (≈ 0.0491 µM); Stability [4]: Stable
Cc1cc(C(F)(F)F)n(C)c(=O)c1-c1ccc(C[C@H](NC(=O)c2c(Cl)cccc2Cl)C(=O)O)cc1		0.11	2.2	126 nM	269 nM	
Cc1cc(C(F)(F)F)c(-c2ccc(C[C@H](NC(=O)c3c(Cl)cccc3Cl)C(=O)OCC(=O)N(C)C)cc2)c(=O)n1C	6.3 ×10⁻⁶ cm/s					solubility [1, 10]: 0.8 µg/mL (≈ 1.31 µM); solubility [9]: 0.7 µg/mL (≈ 1.14 µM); Stability [4]: Stable
Cc1cc(C(F)(F)F)c(-c2ccc(C[C@H](NC(=O)c3c(Cl)cccc3Cl)C(=O)O)cc2)c(=O)n1Cc1ccccc1		0.12	0.96	600 nM	560 nM	
Cc1cccc(C(C)C)c1C(=O)N[C@@H](Cc1ccc(-c2c(C(F)(F)F)cc(C)n(C)c2=O)cc1)C(=O)O		0.36	0.23	1290 nM	366 nM	
Cc1cc(C(F)(F)F)c(-c2ccc(C[C@H](NC(=O)c3c(Cl)cccc3Cl)C(=O)O)cc2)c(=O)[nH]1		0.08	0.65	810 nM	820 nM	
CC(=O)OC(C)OC(=O)[C@H](Cc1ccc(-c2c(C(F)(F)F)cc(C)n(C)c2=O)cc1)NC(=O)c1c(Cl)cccc1Cl (stereo partly specified)	27.5 ×10⁻⁶ cm/s					bioavailability [2]: 17%; solubility [9]: 4 µg/mL (≈ 6.52 µM); Stability [4]: Stable
Cc1cc(C(F)(F)F)c(-c2ccc(C[C@H](NC(=O)c3c(Cl)cccc3Cl)C(=O)OCC(C)C)cc2)c(=O)n1C	32.5 ×10⁻⁶ cm/s					solubility [1, 11]: BLD; Stability [4]: Stable
CCc1cccc(C)c1C(=O)N[C@@H](Cc1ccc(-c2c(C(F)(F)F)cc(C)n(C)c2=O)cc1)C(=O)O		0.41	0.7	767 nM	225 nM	

Now from value to compound, other results behind:

Papp [3]	Ratio IC50 (Integrin alpha-4/beta-1 [5])	Ratio IC50 [6]	IC50 (Integrin alpha-4/beta-7)	IC50 (Integrin alpha-4/beta-1 [7])	SMILES	also measured
1.8 ×10⁻⁶ cm/s					Cc1cc(C(F)(F)F)c(-c2ccc(C[C@H](NC(=O)c3c(Cl)cccc3Cl)C(=O)OCC(O)CO)cc2)c(=O)n1C (stereo partly specified)	solubility [1, 10]: 190 µg/mL (≈ 316 µM); bioavailability [2]: 6%; Stability [8]: Stable; solubility [9]: 140 µg/mL (≈ 233 µM); Stability [4]: Stable
	0.06	2.6	160 nM	267 nM	Cc1cccc(Cl)c1C(=O)N[C@@H](Cc1ccc(-c2c(C)cc(C(F)(F)F)n(C)c2=O)cc1)C(=O)O	
	0.4	1.9	61 nM	112 nM	CCn1c(C)cc(C(F)(F)F)c(-c2ccc(C[C@H](NC(=O)c3c(Cl)cccc3Cl)C(=O)O)cc2)c1=O	
16.2 ×10⁻⁶ cm/s					Cc1cc(C(F)(F)F)c(-c2ccc(C[C@H](NC(=O)c3c(Cl)cccc3Cl)C(=O)OCCN3CCOCC3)cc2)c(=O)n1C	solubility [1, 10]: > 13000 µg/mL; bioavailability [2]: 15%; Stability [8]: Stable; solubility [9]: 200 µg/mL (≈ 312 µM); half-life [4]: 4 h; IC20 (hERG (KCNH2)): 11000 nM
	0.47	3.5	154 nM	48 nM	Cc1cccc(Cl)c1C(=O)N[C@@H](Cc1ccc(-c2c(C(F)(F)F)cc(C)n(C)c2=O)cc1)C(=O)O	
22.8 ×10⁻⁶ cm/s					COCCCOC(=O)[C@H](Cc1ccc(-c2c(C(F)(F)F)cc(C)n(C)c2=O)cc1)NC(=O)c1c(Cl)cccc1Cl	bioavailability [2]: 2%
				419 nM	COc1ccc(Br)c(C(=O)N[C@@H](Cc2ccc(-c3cccn(C)c3=O)cc2)C(=O)O)c1	
			43 nM	10 nM	Cc1cccc(Cl)c1C(=O)N[C@@H](Cc1ccc(NC(=O)c2c(Cl)cccc2Cl)cc1)C(=O)O	
	0.03	0.34	1230 nM	463 nM	Cc1cc(C(F)(F)F)c(-c2ccc(C[C@H](NC(=O)c3c(Cl)cccc3Cl)C(=O)O)cc2)c(=O)n1CC1CC1	
	0.23	0.68	363 nM	226 nM	Cc1cccc(Cl)c1C(=O)N[C@@H](Cc1ccc(-c2c(C)ccn(C)c2=O)cc1)C(=O)O	
	0.03	0.46	687 nM	582 nM	Cc1cccc(Cl)c1C(=O)N[C@@H](Cc1ccc(-c2cccn(C)c2=O)cc1)C(=O)O	
